# Assay results pooled from the literature.
# Lines come from different studies, so protocols differ.
SMILES,assay,system,conditions,solubility
COc1ccc(Cn2cc(CO[C@@H]3O[C@H]4[C@H](OC[C@H]4O)[C@H]3O)nn2)cc1,,PBS,pH 7.4,198 µM
CN1CCN(c2cccc(-c3ccc4ncnc(Nc5ccc(Cl)c(Cl)c5)c4c3)c2)CC1,,aqueous buffer,"pH 7.4, 25 °C",< 1.7 µM
CCOC(=O)C1=C(CN2CCOCC2)NC(c2nccs2)=NC1c1ccc(F)cc1Br (stereo not shown),HPLC,aqueous buffer,pH 7,< 1 µg/mL
NCc1ccc(-c2nn(Cc3ccccn3)c3cccnc23)o1,,aqueous buffer,"6 h, pH 7.4",> 30 µg/mL
CCCCN(CCCC)CCCOc1ccc2c(=O)c3c([nH]c2c1)CCCC3,absorbance,aqueous buffer,"90 min, pH 7.4",> 500 µM
Cc1ccc(Oc2ccc(NC(=O)CN(C)c3ccccc3N3CCCC3=O)cc2)cc1,,PBS,pH 7.4,4.8 µM
OCc1ccc(-c2nn(Cc3ccccc3)c3ccncc23)o1,,aqueous buffer,"6 h, pH 7.4",> 45 µg/mL
CN1CCN(c2cccc(-c3ccc4ncnc(Nc5ccc([N+](=O)[O-])c(C(F)(F)F)c5)c4c3)c2)CC1,,aqueous buffer,"pH 7.4, 25 °C",2 µM
CCCN1C(=O)COc2ccc(S(=O)(=O)Nc3cc(OC)ccc3OC)cc21,,PBS,"8 h, pH 7.4",100 µM
Cc1ccccc1CN1C(=O)C2=C(CCN(Cc3ccccc3)C2)N2CCN=C12,shake flask,aqueous buffer,pH 5,6020 µg/mL
COc1cc(NC(=O)Cn2cc(Cl)c3ccc(-c4cnn(C)c4)cc32)cc(OC)c1OC,,PBS,pH 7.4,< 2.7 µM
Cc1nsc(-c2nnc3n2CCN(C(=O)c2ccc(F)cc2)[C@@H]3C)n1,,aqueous buffer,pH 7.4,350 µg/mL
Cn1cc(Nc2ncnc3ccc(-c4cccc(N5CCOCC5)c4)cc23)cn1,,aqueous buffer,"pH 7.4, 25 °C",1.5 µM
O=C(Nc1ccc(OC(F)(F)F)cc1)N[C@H]1CC[C@H](Oc2ccc(C(=O)O)cc2)CC1,,simulated gastric fluid,"30 min, pH 1, 37 °C, acidic",0.0005 µg/mL
CNS(=O)(=O)c1ccc(Nc2ncc(C(F)(F)F)c(N3CCC[C@](C)(O)C3)n2)c(C)c1,,PBS,"2 h, pH 7.4",37 µM
OCc1ccc(-c2nn(Cc3ccccc3)c3ncccc23)o1,,aqueous buffer,"6 h, pH 7.4",> 45 µg/mL
c1cc(-c2ccc3ncnc(Nc4ncco4)c3c2)nc(N2C[C@H]3C[C@@H]2CO3)n1,,aqueous buffer,"pH 7.4, 25 °C",48 µM
CC(=O)N[C@@H](CS)C(=O)O,,aqueous buffer,pH 7.5,164000 µg/mL
CC(C)(C(=O)O)[C@H](NC(=O)Cc1cccc(I)c1)c1ccc2oc(=O)[nH]c2c1,,aqueous buffer,pH 6.8,> 700 µM
NCc1ccc(-c2nn(Cc3ccncc3)c3ccccc23)o1,,aqueous buffer,"6 h, pH 7.4",> 30 µg/mL
c1cc(-c2ccc3ncnc(Nc4ncco4)c3c2)cc(N2CC3(COC3)C2)c1,,aqueous buffer,"pH 7.4, 25 °C",3 µM
Cc1cc(/C=C/C#N)cc(C)c1Nc1ccnc(Nc2ccc(C#N)cc2)n1,,water,"24 h, 37 °C",0.2 µg/mL
Cc1ccc(N(C)c2ccc(NC(=O)CN(C)c3cc(F)ccc3N3CCCC3=O)cc2)cc1,,PBS,pH 7.4,6.3 µM
OCc1ccc(-c2nn(Cc3ccccc3)c3cccnc23)o1,,aqueous buffer,"6 h, pH 7.4",> 45 µg/mL
Cc1ccc(N(c2ccc(NC(=O)CN(C)c3ccccc3N3CCCC3=O)cc2)C(C)C)cc1,,PBS,pH 7.4,< 2.5 µM
c1ccc(Oc2ccc(Nc3c4c(nc5ccccc35)CCC4)cc2)cc1,nephelometry,aqueous buffer,"30 min, pH 6.5",1.6 to 3.1 µg/mL
COc1cccc(Cn2nc(-c3ccc(CO)o3)c3ccccc32)c1,,aqueous buffer,"6 h, pH 7.4",1 µg/mL
C[C@@H]1COCCN1c1cccc(-c2ccc3ncnc(Nc4ncco4)c3c2)c1,,aqueous buffer,"pH 7.4, 25 °C",23 µM
CCOC(=O)C1=C(CN2CCC[C@@H]2C(=O)Nc2ccc(B(O)O)cc2)NC(c2nccs2)=N[C@H]1c1ccc(F)cc1Br,HPLC,aqueous buffer,pH 7,2.57 µg/mL
O=c1c2c([nH]c3cc(Oc4ccc(OC(F)(F)F)cc4)ccc13)CCCC2,absorbance,aqueous buffer,"90 min, pH 7.4",18.5 µM
COc1ncccc1Cn1nc(-c2ccc(CO)o2)c2ccccc21,,aqueous buffer,"6 h, pH 7.4",> 33 µg/mL
Cc1ccc(Oc2ccc(NC(=O)CNc3ccccc3-n3cncn3)cc2)cc1,,PBS,pH 7.4,15 µM
O=C(O)Cc1ccccc1Nc1c(Cl)cccc1Cl,,FaSSIF,,324 µM
CCCN(CCC)CCCOc1ccc2c(=O)c3c([nH]c2c1)CCCC3,absorbance,aqueous buffer,"90 min, pH 7.4",> 500 µM
COc1cc(NC(=O)Cn2ccc3cc(F)c(-c4cnn(C)c4)cc32)cc(OC)c1OC,,PBS,pH 7.4,< 2.7 µM
CO[C@H]1C[C@@H]2CC[C@@H](C)[C@@](O)(O2)C(=O)C(=O)N2CCCC[C@H]2C(=O)O[C@H]([C@H](C)C[C@@H]2CC[C@@H](O)[C@H](OC)C2)CC(=O)[C@H](C)/C=C(\C)[C@@H](O)[C@@H](OC)C(=O)[C@H](C)C[C@H](C)/C=C/C=C/C=C/1C,,aqueous buffer,"18 h, pH 7.4",6.03 µM
Cc1ccc(N(C)c2ccc(NC(=O)CN(C)c3ccccc3N3CCCC3=O)cn2)cc1,,PBS,pH 7.4,44 µM
CCN(CC)CCCOc1ccc2c(=O)c3c([nH]c2c1)CCCC3,absorbance,aqueous buffer,"90 min, pH 7.4",> 500 µM
CC1(CNc2nc(-c3cccs3)nc(Cl)c2-c2c(F)cc(N)cc2F)COC1,mass spectrometry,PBS,pH 7.4,46 µM
O=C(O)c1cc(-c2ccc(-n3ccnn3)cc2)cc(-n2cc(-c3ccc(C(F)(F)F)cc3)nn2)c1,,aqueous buffer,pH 4,0.74 µg/mL
Cc1ccc(Nc2cnnc3ccc(-c4ccc(N5CCCN(C)CC5)cc4)cc23)cn1,,aqueous buffer,"pH 7.4, 25 °C",82 µM
CNS(=O)(=O)c1ccc(Nc2ncc(C(F)(F)F)c([C@H]3CC[C@@](C)(O)CC3)n2)c(C)c1,,PBS,"2 h, pH 7.4",11 µM
Cc1cc(-c2ccnc3[nH]cc(F)c23)cc(F)c1[C@@]1(O)[C@H](C)CN(C(=O)CN)C[C@@H]1C,,aqueous buffer,,11.9 µg/mL
CNS(=O)(=O)c1ccc(Nc2ncc(C(F)(F)F)c(N3CCC(C)(O)CC3)n2)c(C)c1,,FaSSIF,2 h,26 µM
c1cc(-c2ccc3ncnc(Nc4ncco4)c3c2)nc(N2CCOCC2)n1,,aqueous buffer,"pH 7.4, 25 °C",3 µM
CN(C)CCOc1ccc2c(=O)c3c([nH]c2c1)CCCC3,absorbance,aqueous buffer,"90 min, pH 7.4",> 500 µM
